Source: ChEMBL document CHEMBL5724801, “EUbOPEN Chemogenomics Library - Multiplex” (2024)
Where “and” joins values, the source holds several entries; their conditions need not be identical. Equal entries are not always repeated.

Test system: Fibroblast
Test: Multiplex assay against human fibroblast
Assay type: toxicity, cell-based
How it was run: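 Live cells were stained at seeding with Hoechst33342, BioTracker Green Microtubule Cytoskeleton Dye, MitoTracker Red and Annexin V Alexa Fluor 680, then imaged on a CQ1 microscope at 37°C and 5% CO2 after compound addition. CellPathfinder machine-learning gating split cells into Hoechst high-intensity objects or normal cells. Normal cells were split into healthy, pyknosed or fragmented nuclei, and pyknosed cells into mitotic or apoptotic. Tubulin, mitochondrial-mass and membrane-permeability phenotypes are per cents of healthy-nucleus cells.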

[1] = 12 h, 1 µM, compound concentration 1 uM
[2] = 12 h, 10 µM, compound concentration 10 uM
[3] = 24 h, 1 µM, compound concentration 1 uM
[4] = 24 h, 10 µM, compound concentration 10 uM
[5] = 48 h, 1 µM, compound concentration 1 uM
[6] = 48 h, 10 µM, compound concentration 10 uM

Nc1nccc(-c2ccn3c(N)nccc23)n1
Population Apoptotic (%) [1]: 13.51% and 18.75%
Population Healthy Nuclei (%) [1]: 61.49% and 82.11%
Population Hoechst High Intensity Objects (%) [1]: 0%
Population Membrane Permeable-Phenotype (%) [1]: 5.05% and 4.47%
Population Mitochondria Different-Phenotype (%) [1]: 4.04% and 6.7%
Population Mitotic Cells (%) [1]: 86.49% and 81.25%
Population Normal (%) [1]: 100%
Population Pyknosed Nuclei (%) [1]: 22.98% and 14.68%
Population Tubulin-Different-Phenotype (%) [1]: 7.07% and 20.11%
Total Cell Count [1]: 161 and 218
Population Apoptotic (%) [2]: 10.71% and 9.09%
Population Fragmented Nuclei (%) [2]: 8.62% and 3.03%
Population Healthy Nuclei (%) [2]: 75.29% and 82.68%
Population Hoechst High Intensity Objects (%) [2]: 0%
Population Membrane Permeable-Phenotype (%) [2]: 8.4% and 3.14%
Population Mitochondria Different-Phenotype (%) [2]: 6.87% and 7.33%
Population Mitotic Cells (%) [2]: 89.29% and 90.91%
Population Normal (%) [2]: 100%
Population Pyknosed Nuclei (%) [2]: 16.09% and 14.29%
Population Tubulin-Different-Phenotype (%) [2]: 9.16% and 16.75%
Total Cell Count [2]: 174 and 231
Population Apoptotic (%) [3]: 15.56% and 14.81%
Population Fragmented Nuclei (%) [3]: 8.38% and 5.44%
Population Healthy Nuclei (%) [3]: 68.06% and 83.26%
Population Hoechst High Intensity Objects (%) [3]: 0%
Population Membrane Permeable-Phenotype (%) [3]: 0.77% and 2.51%
Population Mitochondria Different-Phenotype (%) [3]: 2.31% and 2.51%
Population Mitotic Cells (%) [3]: 84.44% and 85.19%
Population Normal (%) [3]: 100%
Population Pyknosed Nuclei (%) [3]: 23.56% and 11.3%
Population Tubulin-Different-Phenotype (%) [3]: 13.08% and 16.58%
Total Cell Count [3]: 191 and 239
Population Apoptotic (%) [4]: 6.98% and 4.35%
Population Fragmented Nuclei (%) [4]: 9.95% and 3.5%
Population Healthy Nuclei (%) [4]: 69.67% and 87.55%
Population Hoechst High Intensity Objects (%) [4]: 0%
Population Membrane Permeable-Phenotype (%) [4]: 4.76% and 5.33%
Population Mitochondria Different-Phenotype (%) [4]: 5.44% and 2.22%
Population Mitotic Cells (%) [4]: 93.02% and 95.65%
Population Normal (%) [4]: 100%
Population Pyknosed Nuclei (%) [4]: 20.38% and 8.95%
Population Tubulin-Different-Phenotype (%) [4]: 16.33% and 21.33%
Total Cell Count [4]: 211 and 257
Population Apoptotic (%) [5]: 22.73% and 26.09%
Population Fragmented Nuclei (%) [5]: 8.37% and 5.8%
Population Healthy Nuclei (%) [5]: 81.4% and 83.93%
Population Hoechst High Intensity Objects (%) [5]: 0%
Population Membrane Permeable-Phenotype (%) [5]: 1.14% and 3.72%
Population Mitochondria Different-Phenotype (%) [5]: 9.71% and 2.66%
Population Mitotic Cells (%) [5]: 77.27% and 73.91%
Population Normal (%) [5]: 100%
Population Pyknosed Nuclei (%) [5]: 10.23% and 10.27%
Total Cell Count [5]: 215 and 224
Population Apoptotic (%) [6]: 23.53% and 19.05%
Population Fragmented Nuclei (%) [6]: 6.48% and 4.4%
Population Healthy Nuclei (%) [6]: 86.64% and 87.2%
Population Hoechst High Intensity Objects (%) [6]: 0%
Population Membrane Permeable-Phenotype (%) [6]: 1.87% and 1.83%
Population Mitotic Cells (%) [6]: 76.47% and 80.95%
Population Normal (%) [6]: 100%
Population Pyknosed Nuclei (%) [6]: 6.88% and 8.4%
Total Cell Count [6]: 247 and 250

CCOC(=O)c1cnn(-c2ccc(NC(=O)C(Cl)=C(Cl)Cl)cc2)c1C(F)(F)F
Population Apoptotic (%) [1]: 8.82% and 15%
Population Fragmented Nuclei (%) [1]: 15.65% and 11.22%
Population Healthy Nuclei (%) [1]: 61.22% and 68.37%
Population Hoechst High Intensity Objects (%) [1]: 0%
Population Membrane Permeable-Phenotype (%) [1]: 5.56% and 0%
Population Mitochondria Different-Phenotype (%) [1]: 6.67% and 10.45%
Population Mitotic Cells (%) [1]: 91.18% and 85%
Population Normal (%) [1]: 100%
Population Pyknosed Nuclei (%) [1]: 23.13% and 20.41%
Population Tubulin-Different-Phenotype (%) [1]: 8.89% and 11.94%
Total Cell Count [1]: 147 and 196
Population Apoptotic (%) [2]: 23.28% and 49.64%
Population Fragmented Nuclei (%) [2]: 10.69% and 2.33%
Population Healthy Nuclei (%) [2]: 16.35% and 18.02%
Population Hoechst High Intensity Objects (%) [2]: 0%
Population Membrane Permeable-Phenotype (%) [2]: 7.69% and 12.9%
Population Mitotic Cells (%) [2]: 76.72% and 50.36%
Population Normal (%) [2]: 100%
Population Pyknosed Nuclei (%) [2]: 72.96% and 79.65%
Population Tubulin-Different-Phenotype (%) [2]: 42.31% and 54.84%
Total Cell Count [2]: 159 and 172
Population Apoptotic (%) [3]: 32.35% and 26.32%
Population Fragmented Nuclei (%) [3]: 13.42% and 8.93%
Population Healthy Nuclei (%) [3]: 63.76% and 82.59%
Population Hoechst High Intensity Objects (%) [3]: 0%
Population Membrane Permeable-Phenotype (%) [3]: 1.05% and 1.08%
Population Mitochondria Different-Phenotype (%) [3]: 5.26% and 3.78%
Population Mitotic Cells (%) [3]: 67.65% and 73.68%
Population Normal (%) [3]: 100%
Population Pyknosed Nuclei (%) [3]: 22.82% and 8.48%
Population Tubulin-Different-Phenotype (%) [3]: 12.63% and 12.43%
Total Cell Count [3]: 149 and 224
Population Apoptotic (%) [4]: 37.76% and 80.65%
Population Fragmented Nuclei (%) [4]: 17.09% and 8.6%
Population Healthy Nuclei (%) [4]: 20.89% and 24.73%
Population Hoechst High Intensity Objects (%) [4]: 0%
Population Membrane Permeable-Phenotype (%) [4]: 15.15% and 43.48%
Population Mitochondria Different-Phenotype (%) [4]: 0% and 19.57%
Population Normal (%) [4]: 100%
Population Pyknosed Nuclei (%) [4]: 62.03% and 66.67%
Population Tubulin-Different-Phenotype (%) [4]: 39.39% and 84.78%
Total Cell Count [4]: 158 and 186
Population Apoptotic (%) [5]: 35.29% and 26.67%
Population Fragmented Nuclei (%) [5]: 12.65% and 7.11%
Population Healthy Nuclei (%) [5]: 77.11% and 86.22%
Population Hoechst High Intensity Objects (%) [5]: 0%
Population Membrane Permeable-Phenotype (%) [5]: 0.78% and 1.55%
Population Mitotic Cells (%) [5]: 64.71% and 73.33%
Population Normal (%) [5]: 100%
Population Pyknosed Nuclei (%) [5]: 10.24% and 6.67%
Population Tubulin-Different-Phenotype (%) [5]: 4.69% and 11.86%
Total Cell Count [5]: 166 and 225
Population Apoptotic (%) [6]: 35.48% and 83.87%
Population Fragmented Nuclei (%) [6]: 22.75% and 43.62%
Population Healthy Nuclei (%) [6]: 58.68% and 39.89%
Population Hoechst High Intensity Objects (%) [6]: 0%
Population Membrane Permeable-Phenotype (%) [6]: 14.29% and 37.33%
Population Mitochondria Different-Phenotype (%) [6]: 15.31% and 25.33%
Population Normal (%) [6]: 100%
Population Pyknosed Nuclei (%) [6]: 18.56% and 16.49%
Population Tubulin-Different-Phenotype (%) [6]: 40.82% and 89.33%
Total Cell Count [6]: 167 and 188
